Reference: ChEMBL document CHEMBL1150225, “Cytotoxic cholestane glycosides from the bulbs of Ornithogalum saundersiae” (J Nat Prod, 2001)

Tested on: HL-60
Assay: Cytotoxicity against human HL60 cells after 72 hrs by MTT assay
Type: functional, cell-based
Details: HL-60, 72 h
How it was run: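 HL-60 leukemia cells kept in RPMI 1640 with 10% fetal bovine serum, L-glutamine, 100 units/mL penicillin and 100 μg/mL streptomycin. Cells at 3 × 10^4 cells/mL exposed continuously to compound for 72 h. Growth read by MTT reduction. IC50 (50% inhibition) calculated from each compound's dose–response curve.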

| SMILES | IC50 [nM] |
| --- | --- |
| COc1cc(C(=O)O[C@H]2[C@H](O[C@@H]3[C@@H](OC(C)=O)[C@H](O[C@H]4C[C@H]5[C@@H]6CC=C7C[C@@H](O)CC[C@]7(C)[C@H]6CC[C@]5(C)[C@@]4(O)[C@H](C)C(=O)CCC(C)C)OC[C@@H]3O)OC[C@@H](O[C@@H]3O[C@H](CO)[C@@H](O)[C@H](O)[C@H]3O)[C@@H]2O)cc(OC)c1OC | 14 |
| CC(C)CCC(=O)[C@@H](C)[C@@]1(O)[C@@H](O[C@@H]2OC[C@H](O)[C@H](O[C@@H]3OC[C@@H](O)[C@H](O)[C@H]3O)[C@H]2O)C[C@H]2[C@@H]3CC=C4C[C@@H](O)CC[C@]4(C)[C@H]3CC[C@@]21C | 190 |
| COc1cccc2c1C(=O)c1c(O)c3c(c(O)c1C2=O)C[C@@](O)(C(=O)CO)C[C@@H]3O[C@H]1C[C@H](N)[C@H](O)[C@H](C)O1 [DOXORUBICIN] | 7.2 |
| COc1cc([C@@H]2c3cc4c(cc3[C@@H](O[C@@H]3O[C@@H]5CO[C@@H](C)O[C@H]5[C@H](O)[C@H]3O)[C@H]3COC(=O)[C@H]23)OCO4)cc(OC)c1O [ETOPOSIDE] | 25 |
| CN(Cc1cnc2nc(N)nc(N)c2n1)c1ccc(C(=O)N[C@@H](CCC(=O)O)C(=O)O)cc1 [METHOTREXATE] | 12 |
